Laboratory results published in ChEMBL document CHEMBL1147346, “Isolation of pseudoprototimosaponin AIII from rhizomes of Anemarrhena asphodeloides and its hypoglycemic activity in streptozotocin-induced diabetic mice” (1993).

What was measured:
Mus musculus [1] = assay: Hypoglycemic activity in fasted alloxan monohydrate-induced diabetic ddY mouse assessed as decrease in blood glucose level at 50 mg/kg, ip after 6 hrs by glucose oxidase method; type: functional; set-up: scale not given: the % may be the effect or the level left; settings: route intraperitoneal
Method in brief: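 Male ddY mice given alloxan monohydrate 90 mg/kg iv bolus in saline via tail vein, used 1 or 4 weeks later; fasting glucose >150 mg/dl after 13–14 h fast. Dosed 50 mg/kg ip; saline control. Glucose oxidase read-out. Percent fall = (A − B)/(A − 85) × 100, A and B being glucose before and 6 h after injection. Means ± SEM, n = 5–10.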

Mus musculus [2] = assay: Hypoglycemic activity in fasted po dosed streptozotocin-induced diabetic ddY mouse assessed as decrease in blood glucose level after 6 hrs by glucose oxidase method; type: functional; settings: for ED50: read-out: ID50 (the source's name)
Method in brief: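 Male ddY mice given streptozotocin 150 mg/kg iv in saline via tail vein, used 1 or 4 weeks later; fasting glucose >150 mg/dl after 13–14 h fast. Graded doses. Percent fall computed from glucose before and after dosing versus 85 mg/dl normal mean. ID50 with 95% confidence limits from dose-inhibition curves; 7–12 mice per point, mean ± SEM.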

Mus musculus [3] = assay: Effect on blood glucose level in fasted ddY mouse at 50 mg/kg, ip after 6 hrs by glucose oxidase method; type: functional, organism-based; set-up: dose 50 mg/kg
Method in brief: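 Non-diabetic male ddY mice, 7–8 weeks of age (33–41 g), fasted; 50 mg/kg given ip. Blood glucose measured by glucose oxidase on a glucose analyzer.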

Pancreas = assay: Stimulation of immunoreactive insulin release in perfused Wistar rat pancreas at 1 mg/ml for 10 mins by radioimmunoassay; type: functional
Method in brief: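 Male Wistar rat pancreas (6–7 weeks) perfused via celiac artery with KRB pH 7.4, 0.5% BSA, 2% dextran, 2.8 mM glucose basal, 95% O2/5% CO2. Stimulated with 16.7 mM glucose ± 1 mg/ml test agent for 10 min. Portal vein effluent insulin measured by radioimmunoassay. n = 7.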

| Activity (Mus musculus [2]) | SMILES | Activity (Mus musculus [1]) [%] | ED50 (Mus musculus [2]) [mg/kg] | Activity (Mus musculus [3]) | Activity (Pancreas) [ng/mL] |
| --- | --- | --- | --- | --- | --- |
| Dose-dependent effect | CC1=C(CC[C@H](C)CO[C@@H]2O[C@H](CO)[C@@H](O)[C@H](O)[C@H]2O)O[C@H]2C[C@H]3[C@@H]4CC[C@@H]5C[C@@H](O[C@@H]6O[C@H](CO)[C@H](O)[C@H](O)[C@H]6O[C@@H]6O[C@H](CO)[C@@H](O)[C@H](O)[C@H]6O)CC[C@]5(C)[C@H]4CC[C@]3(C)[C@@H]12 [PSEUDOPROTOTIMOSAPONIN AIII] | 82.8 | 4.33 |  |  |
| Dose-dependent effect | C[C@@H](CCC1(O)O[C@H]2C[C@H]3[C@@H]4CC[C@@H]5C[C@@H](O[C@@H]6O[C@H](CO)[C@H](O)[C@H](O)[C@H]6O[C@@H]6O[C@H](CO)[C@@H](O)[C@H](O)[C@H]6O)CC[C@]5(C)[C@H]4CC[C@]3(C)[C@H]2[C@@H]1C)CO[C@@H]1O[C@H](CO)[C@@H](O)[C@H](O)[C@H]1O (stereo partly specified) [PROTOTIMOSAPONIN AIII] | 73.4 | 6.62 | Dose-dependent effect | 59.7 |
| Dose-dependent effect | COc1ccc(Cl)cc1C(=O)NCCc1ccc(S(=O)(=O)NC(=O)NC2CCCCC2)cc1 [GLYBURIDE] |  | 0.33 |  |  |
|  | C[C@H]1CC[C@@]2(OC1)O[C@H]1C[C@H]3[C@@H]4CC[C@@H]5C[C@@H](O[C@@H]6O[C@H](CO)[C@H](O)[C@H](O)[C@H]6O[C@@H]6O[C@H](CO)[C@@H](O)[C@H](O)[C@H]6O)CC[C@]5(C)[C@H]4CC[C@]3(C)[C@H]1[C@@H]2C [TIMOSAPONIN AIII] | 64.5 |  |  |  |
